Test results from ChEMBL document CHEMBL6109036, “Azo derivatives of monoterpenes as anti-Helicobacter pylori agents: from synthesis to structure-based target investigation” (RSC Med Chem, 2025).
Converted amounts (≈) assume the structure as drawn.

Legend:
Format in all cases: functional
Helicobacter pylori [1] = experiment: Anti-bacterial activity against Helicobacter pylori Clinical isolate F1 measured after 72 hrs incubation by modified broth dilution method
Helicobacter pylori [2] = experiment: Bactericidal activity against Helicobacter pylori Clinical isolate F1 measured after 72 hrs of incubation under microaerophilic conditions by modified broth dilution method; conditions: read-out: MBC99.9
How it was run: (§1)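 H. pylori (NCTC 11637, F1, 23, F4). Wells with no visible growth in the MIC assay spotted (10 μL) onto Skirrow agar. Plates incubated 72 h at 37 °C, microaerophilic, 100% humidity. MBC = concentration killing 99.9% of the initial inoculum. Triplicate, on at least three different days.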

Helicobacter pylori [3] = experiment: Anti-bacterial activity against Helicobacter pylori Clinical isolate 23 measured after 72 hrs incubation by modified broth dilution method
Helicobacter pylori [4] = experiment: Bactericidal activity against Helicobacter pylori Clinical isolate 23 measured after 72 hrs of incubation under microaerophilic conditions by modified broth dilution method; conditions: read-out: MBC99.9; how it was run: as §1
Helicobacter pylori [5] = experiment: Anti-bacterial activity against Helicobacter pylori NCTC 11637 measured after 72 hrs incubation by modified broth dilution method
Helicobacter pylori [6] = experiment: Bactericidal activity against Helicobacter pylori NCTC 11637 measured after 72 hrs of incubation under microaerophilic conditions by modified broth dilution method; conditions: read-out: MBC99.9; how it was run: as §1
Helicobacter pylori [7] = experiment: Anti-bacterial activity against Helicobacter pylori Clinical isolate F4 measured after 72 hrs incubation by modified broth dilution method
Helicobacter pylori [8] = experiment: Bactericidal against Helicobacter pylori Clinical isolate F4 measured after 72 hrs of incubation under microaerophilic conditions by modified broth dilution method; conditions: read-out: MBC99.9; how it was run: as §1
Helicobacter pylori [9] = experiment: Anti-bacterial activity against Helicobacter pylori measured after 72 hrs incubation by modified broth dilution method
Helicobacter pylori [10] = experiment: Bactericidal against Helicobacter pylori measured after 72 hrs of incubation under microaerophilic conditions by modified broth dilution method
How it was run: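 Wells with no visible growth in the MIC assay spotted (10 μL) onto Skirrow agar. Plates incubated 72 h at 37 °C, microaerophilic, 100% humidity. Triplicate, on at least three different days.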

Structure (SMILES)	MIC (Helicobacter pylori [1])	MBC (Helicobacter pylori [2])	MIC (Helicobacter pylori [3])	MBC (Helicobacter pylori [4])	MIC (Helicobacter pylori [5])	MBC (Helicobacter pylori [6])	MIC (Helicobacter pylori [7])	MBC (Helicobacter pylori [8])	MIC50 (Helicobacter pylori [9])	MIC90 (Helicobacter pylori [9])	MBC (Helicobacter pylori [10]; Helicobacter pylori, read-out: MBC99.9)	MBC90 (Helicobacter pylori [10])
Cc1ccc(C(C)C)cc1O [CARVACROL]	64 µg/mL (≈ 426 µM)	64 µg/mL (≈ 426 µM)	64 µg/mL (≈ 426 µM)	64 µg/mL (≈ 426 µM)	64 µg/mL (≈ 426 µM)	64 µg/mL (≈ 426 µM)	64 µg/mL (≈ 426 µM)	64 µg/mL (≈ 426 µM)	64 µg/mL (≈ 426 µM)	64 µg/mL (≈ 426 µM)	64 µg/mL (≈ 426 µM)	–
COc1ccc(/N=N/c2cc(C(C)C)c(OC)cc2C)cc1	128 µg/mL (≈ 429 µM)	> 128 µg/mL	> 128 µg/mL	> 128 µg/mL	> 128 µg/mL	> 128 µg/mL	128 µg/mL (≈ 429 µM)	128 µg/mL (≈ 429 µM)	128 µg/mL (≈ 429 µM)	> 128 µg/mL	–	>128 µg/mL
Cc1cc(/N=N/c2ccccc2Cl)c(C(C)C)cc1O	4 µg/mL (≈ 13.9 µM)	4 µg/mL (≈ 13.9 µM)	4 µg/mL (≈ 13.9 µM)	4 µg/mL (≈ 13.9 µM)	4 µg/mL (≈ 13.9 µM)	4 µg/mL (≈ 13.9 µM)	2 µg/mL (≈ 6.93 µM)	2 µg/mL (≈ 6.93 µM)	4 µg/mL (≈ 13.9 µM)	4 µg/mL (≈ 13.9 µM)	–	4 µg/mL (≈ 13.9 µM)
Cc1ccccc1/N=N/c1cc(C(C)C)c(O)cc1C	4 µg/mL (≈ 14.9 µM)	4 µg/mL (≈ 14.9 µM)	8 µg/mL (≈ 29.8 µM)	8 µg/mL (≈ 29.8 µM)	4 µg/mL (≈ 14.9 µM)	4 µg/mL (≈ 14.9 µM)	4 µg/mL (≈ 14.9 µM)	4 µg/mL (≈ 14.9 µM)	4 µg/mL (≈ 14.9 µM)	8 µg/mL (≈ 29.8 µM)	–	8 µg/mL (≈ 29.8 µM)
COc1cc(C=O)cc(/N=N/c2cccc(Cl)c2)c1O	128 µg/mL (≈ 440 µM)	128 µg/mL (≈ 440 µM)	128 µg/mL (≈ 440 µM)	128 µg/mL (≈ 440 µM)	128 µg/mL (≈ 440 µM)	> 128 µg/mL	128 µg/mL (≈ 440 µM)	128 µg/mL (≈ 440 µM)	128 µg/mL (≈ 440 µM)	> 128 µg/mL	–	>128 µg/mL
C=CCc1cc(/N=N/c2ccc([N+](=O)[O-])cc2)c(O)c(OC)c1	64 µg/mL (≈ 204 µM)	64 µg/mL (≈ 204 µM)	128 µg/mL (≈ 409 µM)	128 µg/mL (≈ 409 µM)	64 µg/mL (≈ 204 µM)	64 µg/mL (≈ 204 µM)	64 µg/mL (≈ 204 µM)	128 µg/mL (≈ 409 µM)	64 µg/mL (≈ 204 µM)	128 µg/mL (≈ 409 µM)	–	128 µg/mL (≈ 409 µM)
C=CCc1cc(/N=N/c2ccccc2C)c(O)c(OC)c1	128 µg/mL (≈ 453 µM)	128 µg/mL (≈ 453 µM)	64 µg/mL (≈ 227 µM)	64 µg/mL (≈ 227 µM)	128 µg/mL (≈ 453 µM)	128 µg/mL (≈ 453 µM)	64 µg/mL (≈ 227 µM)	64 µg/mL (≈ 227 µM)	64 µg/mL (≈ 227 µM)	128 µg/mL (≈ 453 µM)	–	128 µg/mL (≈ 453 µM)
C=CCc1cc(/N=N/c2cccc(OC)c2)c(O)c(OC)c1	> 128 µg/mL	> 128 µg/mL	> 128 µg/mL	> 128 µg/mL	> 128 µg/mL	> 128 µg/mL	> 128 µg/mL	> 128 µg/mL	> 128 µg/mL	> 128 µg/mL	–	>128 µg/mL
Cc1cc(O)c(C(C)C)cc1C1(c2cc(C(C)C)c(O)cc2C)OS(=O)(=O)c2ccccc21	128 µg/mL (≈ 274 µM)	128 µg/mL (≈ 274 µM)	128 µg/mL (≈ 274 µM)	> 128 µg/mL	> 128 µg/mL	> 128 µg/mL	> 128 µg/mL	> 128 µg/mL	> 128 µg/mL	> 128 µg/mL	–	>128 µg/mL
COc1cc(C=O)cc(/N=N/c2cccc([N+](=O)[O-])c2)c1O	16 µg/mL (≈ 53.1 µM)	16 µg/mL (≈ 53.1 µM)	8 µg/mL (≈ 26.6 µM)	8 µg/mL (≈ 26.6 µM)	8 µg/mL (≈ 26.6 µM)	8 µg/mL (≈ 26.6 µM)	8 µg/mL (≈ 26.6 µM)	16 µg/mL (≈ 53.1 µM)	8 µg/mL (≈ 26.6 µM)	16 µg/mL (≈ 53.1 µM)	–	16 µg/mL (≈ 53.1 µM)
